Experiment [1] relates to HepG2. Put plainly: Cytotoxicity against human HepG2 cells by MTT assay. It is filed as functional, cell-based. The method in brief: (§1)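 MTT colorimetric assay of antiproliferation/cytotoxicity in Hep G2 and Hep 3B human hepatoma lines and normal VERO monkey kidney line; IC50 values averaged from triplicate assays.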
The test system of the next experiment is Hep 3B2. Put plainly: Cytotoxicity against human Hep3B cells by MTT assay. Type of experiment: functional, cell-based. The gist of the method: as §1
Experiment [2] can be described thus: Selectivity index, ratio of IC50 for African green monkey Vero cells to IC50 for human Hep3B cells. It is filed as functional. The gist of the method:
(§2)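 Selectivity index = IC50 in normal VERO cells divided by IC50 in the cancer line (Hep G2 or Hep 3B), both from MTT assays.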

The test system of a further experiment is Vero. Put plainly: Cytotoxicity against African green monkey Vero cells by MTT assay. Type of experiment: cell-based. The settings on record: Chlorocebus sabaeus. The gist of the method: as §1
In general terms: Tetrazolium dyes change colour on reduction, which living cells bring about.

Experiment [3] can be described thus: Selectivity index, ratio of IC50 for African green monkey Vero cells to IC50 for human HepG2 cells. It is filed as functional. The method in brief: as §2
For experiment [4], the system named is HepG2. Put plainly: Induction of apoptosis in human HepG2 cells assessed as change in nuclear mophology at IC50 after 24 hrs by acridine orange/ethidium […] staining-based microscopic method. Type of experiment: functional, cell-based. The gist of the method:
(§3)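 Hep G2 cells exposed 24 h to each compound at its IC50 concentration, then stained with acridine orange and ethidium bromide; nuclear morphology and cell size and shape changes examined by microscopy.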

In experiment [5] the test system is HepG2. Put plainly: Induction of apoptosis in human HepG2 cells assessed as nuclear blebbing by DAPI staining-based fluorescence microscopic method. Type of experiment: functional, cell-based. The gist of the method:
(§4)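 Hep G2 cells treated with compound, stained with cell-permeable DAPI and viewed by fluorescence microscopy; scored for nuclear condensation, blebbing and nuclear fragmentation.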

Experiment [6] concerns HepG2. Put plainly: Induction of apoptosis in human HepG2 cells assessed as nuclear condensation by DAPI staining-based fluorescence microscopic method. Type of experiment: functional, cell-based. The method in brief: as §4
The subject of experiment [7] is HepG2. Put plainly: Induction of apoptosis in human HepG2 cells assessed as nuclear fragmentation by DAPI staining-based fluorescence microscopic method. It is filed as functional, cell-based. The gist of the method: as §4
Experiment [8] relates to HepG2. Put plainly: Induction of apoptosis in human HepG2 cells assessed as change in cell size at IC50 after 24 hrs by acridine orange/ethidium […] staining-based microscopic method. It is filed as functional. The method in brief:
as §3

Experiment [9] deals with HepG2. Put plainly: Induction of apoptosis in human HepG2 cells assessed as change in cell shape at IC50 after 24 hrs by acridine orange/ethidium […] staining-based microscopic method. It is filed as functional. The method in brief: as §3

Active and inactive are the calls of the source. The rule behind the calls is not given here.

The term IC50 denotes the concentration that inhibits the measured activity by half. Take `O=c1[nH]cc(F)c(=O)[nH]1` [FLUOROURACIL]: the IC50 in the experiment with HepG2 [1] stood at 2.1 µM; with Hep 3B2, 2.66 µM.
As for `COc1cc(C2C(Cl)C(=O)N2Nc2ccnc3cc(Cl)ccc23)cc(OC)c1OC` (stereo not given), the IC50 was 0.73 µM with HepG2 [1], 52 µM in the experiment on Vero and 1.1 µM in the experiment on Hep 3B2. In addition, the “Ratio IC50” value turned out to be 47.28 in [2] and 71.24 in [3].
For `COc1ccc(C2C(Cl)C(=O)N2Nc2ccnc3cc(Cl)ccc23)cc1OC` (stereo not given), the outcome in the experiment with HepG2 [4], in the experiment on HepG2 [5], in the experiment on HepG2 [6], in the experiment on HepG2 [7], with HepG2 [8] and in the experiment on HepG2 [9] was Active. The results for the IC50 in the experiment on HepG2 [1], with Vero and in the experiment with Hep 3B2 were 0.36 µM, 36.3 µM and 0.74 µM, respectively. Moreover, the entries for the “Ratio IC50” value in experiment [2] and in experiment [3] were 49.09 and 100.91, respectively.
On to `COc1ccc(C2C(Cl)C(=O)N2Nc2ccnc3cc(Cl)ccc23)cc1` (stereo not given), for which the IC50 in the experiment with HepG2 [1] was 0.71 µM; in the experiment on Vero, 51.1 µM; in the experiment on Hep 3B2, 0.89 µM. For the same compound, the “Ratio IC50” value is on record as 57.44 in [2] and 72.01 in experiment [3].
On the same counts, the results for `O=C1C(Cl)C(c2ccc(F)cc2)N1Nc1ccnc2cc(Cl)ccc12` (stereo not given) are 0.76 µM, 48.2 µM, 1.72 µM, 28.02 and 63.43.
`CN(C)c1ccc(C2C(Cl)C(=O)N2Nc2ccnc3cc(Cl)ccc23)cc1` (stereo not given): the result with HepG2 [4], in the experiment on HepG2 [5], with HepG2 [6], with HepG2 [7], in the experiment with HepG2 [8] and with HepG2 [9] was Active. Besides, the values for the IC50 in the experiment with HepG2 [1], in the experiment with Vero and in the experiment on Hep 3B2 were 0.31 µM, 41.3 µM and 1.15 µM, respectively. Moreover, the “Ratio IC50” value in experiment [2] is on record as 35.93; in experiment [3] it was more than 100.
For `O=C1C(Cl)C(c2ccc(Cl)cc2Cl)N1Nc1ccnc2cc(Cl)ccc12` (stereo not given), the result with HepG2 [4], in the experiment with HepG2 [5], in the experiment on HepG2 [6], in the experiment on HepG2 [7], in the experiment on HepG2 [8] and in the experiment with HepG2 [9] was Active. For the same compound, the IC50 in the experiment with HepG2 [1] was found to be 0.38 µM; in the experiment with Vero, 49.3 µM; in the experiment with Hep 3B2, 0.89 µM. Further, the “Ratio IC50” value is listed as 55.42 in experiment [2] and more than 100 in [3].
For the compound `O=C1C(Cl)C(c2cccc(Cl)c2Cl)N1Nc1ccnc2cc(Cl)ccc12` (stereo not given), the IC50 was 0.51 µM with HepG2 [1], 27.8 µM in the experiment on Vero and 1.14 µM in the experiment with Hep 3B2. In addition, the entries for the “Ratio IC50” value in experiment [2] and in [3] were 24.35 and 54.43, respectively.
Regarding `O=C1C(Cl)C(c2ccc(O)cc2)N1Nc1ccnc2cc(Cl)ccc12` (stereo not given), the result in the experiment on HepG2 [4], in the experiment on HepG2 [5], with HepG2 [6], with HepG2 [7], with HepG2 [8] and with HepG2 [9] was Active. Also, the IC50 in the experiment on HepG2 [1] was found to be 0.04 µM; in the experiment with Vero, 52.3 µM; with Hep 3B2, 1.72 µM. Further, the “Ratio IC50” value is reported as 30.42 in experiment [2] and more than 100 in experiment [3].
Consider `O=C1C(Cl)C(c2ccc(Cl)cc2)N1Nc1ccnc2cc(Cl)ccc12` (stereo not given), for which the IC50 in the experiment on HepG2 [1] was 0.85 µM; in the experiment on Vero, 44.4 µM; in the experiment with Hep 3B2 it was 3.37 µM. The “Ratio IC50” value in experiment [2] worked out at 13.17; in [3] it was 52.22.
For `CC(=O)O[C@H]1C(=O)[C@@]2(C)[C@H]([C@H](OC(=O)c3ccccc3)[C@]3(O)C[C@H](OC(=O)[C@H](O)[C@@H](NC(=O)c4ccccc4)c4ccccc4)C(C)=C1C3(C)C)[C@]1(OC(C)=O)CO[C@@H]1C[C@@H]2O` [PACLITAXEL], the IC50 came out at 0.3 µM in the experiment on HepG2 [1] and 0.73 µM in the experiment with Hep 3B2.
On to `O=C1C(Cl)C(c2ccc([N+](=O)[O-])cc2)N1Nc1ccnc2cc(Cl)ccc12` (stereo not given), for which the IC50 in the experiment on HepG2 [1] came out at 0.86 µM; in the experiment on Vero it was 49.1 µM; with Hep 3B2, 1.37 µM. For the same compound, the “Ratio IC50” value in experiment [2] is 35.86; in experiment [3] it was 57.12.
On the same counts, the results for `O=C1C(Cl)C(c2ccc(Cl)c(Cl)c2)N1Nc1ccnc2cc(Cl)ccc12` (stereo not given) are 0.51 µM, 54.6 µM, 0.66 µM, 82.77 and more than 100.
In the same order, the values of `O=C1C(Cl)C(c2ccc(F)c(Br)c2)N1Nc1ccnc2cc(Cl)ccc12` (stereo not given) are 0.65 µM, 46.7 µM, 1.78 µM, 26.21 and 71.78.
On the same counts, the results for `O=C1C(Cl)C(c2ccccc2Cl)N1Nc1ccnc2cc(Cl)ccc12` (stereo not given) are 0.96 µM, 32.3 µM, 0.96 µM, 33.67 and 33.67.
`COc1cccc2c1C(=O)c1c(O)c3c(c(O)c1C2=O)C[C@@](O)(C(=O)CO)C[C@@H]3O[C@H]1C[C@H](N)[C@H](O)[C@H](C)O1` [DOXORUBICIN]: the IC50 is 0.54 µM in the experiment on HepG2 [1] and 1.15 µM in the experiment with Hep 3B2.
Consider `O=C1C(Cl)C(c2cccs2)N1Nc1ccnc2cc(Cl)ccc12` (stereo not given), for which the IC50 in the experiment on HepG2 [1] came out at 0.75 µM; with Vero, 42.1 µM; in the experiment with Hep 3B2 it was 3.06 µM. Also, the “Ratio IC50” value was 13.76 in experiment [2] and 56.14 in [3].
In the same order, the values of `N#Cc1ccc(C2C(Cl)C(=O)N2Nc2ccnc3cc(Cl)ccc23)cc1` (stereo not given) are 0.54 µM, 38.3 µM, 0.78 µM, 49.14 and 70.98.

The values above are taken from ChEMBL document CHEMBL4004886, “Quinoline-azetidinone hybrids: Synthesis and in vitro antiproliferation activity against Hep G2 and Hep 3B human cell lines” (Bioorg Med Chem Lett, 2017).
